Only some compounds are listed: those with a hit (about 11% of all), similar ones and a draw of the others.
L major viab: Leishmania major promastigote growth inhibition; inhibition, % at 10 µM; Leishmania major promastigotes, resazurin fluorescence viability; AID 1063; 200,000 compounds, 9% hits;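 also: promastigotes grown with compound for 44 hours at 28 °C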
G6PDH CS: L. mesenteroides G6PDH inhibition counter-screen | 200,000 compounds, 0.12% hits | AID 1020 | inhibition, % at 5 µM | Purified L. mesenteroides G6PDH, diaphorase/resazurin coupled fluorescence, 45 min
Diaph inh CS: inhibits diaphorase or chemically oxidizes, flagging diaphorase assay artifacts; diaphorase resazurin-to-resorufin fluorescence, NADH, 16 min; bacterial (C. kluyveri) enzyme, not human; inhibition, % at 20 µM; 190,000 compounds, 0.69% hits;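 active = primary screen inhibition at 20 µM above a set limit, cut at about 50% in these data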;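 also: plate controls were DMSO with full reaction for no effect and wells lacking NADH for full effect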
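Test system: bacterial diaphorase enzyme (C. kluyveri); Quantity: 0.14 U/mL diaphorase, enzyme working solution; Times: reaction incubation of 16 min at room temperature; Measured by: fluorescence of resorufin formed from resazurin, Ex 544/Em 590 nm; Benchmarks: positive control minus NADH, DMSO neutral control.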
WT yeast gro inh: growth inhibition of WT yeast, mitochondrial fusion screen. AID 1362. inhibition, % at 10 µM. 190,000 compounds, 2.1% hits. mitochondrial fusion phenotypic screen, WT strain; in the data active = inhibition above about 58%; tested in S. cerevisiae
Diaph act CS: activates diaphorase or chemically reduces, flagging diaphorase assay artifacts; 190,000 compounds, 0.005% hits; Diaphorase/resazurin coupled assay, resorufin fluorescence, 16 min; stronger effect = higher value; 1 = vehicle wells, 0 = NADH-free wells; AID 1229; activation factor at 20 µM;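 active = diaphorase activity raised at least twofold by the compound at 20 µM; inactive = activation factor below 2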
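System – purified diaphorase enzyme from Clostridium kluyveri · Input – enzyme 0.07 U/mL final · Also added – final NADH 0.114 mM, resazurin 0.1 mM · Measured by – fluorescence of resorufin, 544 nm excitation, 590 nm emission · Timing – 16 min enzyme reaction, ambient temperature · Measure – resorufin increase flagging diaphorase activators or reducers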
The depositor's hits bear a star; . = no result shown. Rule as the data show it, unless noted: active = inhibition above about 50%; inactive = the rest.

SMILES	L major viab	G6PDH CS	Diaph inh CS	WT yeast gro inh	Diaph act CS
CCCN(CCC)CCCNC(=S)Nc1ccc2nc(N3CCCC3)cc(C)c2c1	87.2*	-1.0	-44.7	-5.5	1.4
CN(C)c1nc(N(C)C)n(Cc2c(Cl)cccc2Cl)n1	17.9	-1.3	3.4	4.0	1
Cc1ccc(O)c(N=Cc2cc(Cc3ccccc3)cc([N+](=O)[O-])c2O)c1	0.9	32.2	64.3*	3.5	0.4
Cc1ccc(S(=O)(=O)c2c(CO)c(-c3ccccc3)nn2C)cc1	3.1	2.3	13.8	-4.9	0.9
Cc1oc(/C=N/NC(=O)CN(c2ccccc2Br)S(C)(=O)=O)cc1Br	31.4	7.1	27.9	25.3	0.7
Cc1cccc(N2CCN(C(=O)c3c(C)nn(Cc4ccccc4Cl)c3C)CC2)c1C	38.5	3.2	9.0	59.7*	0.9
CCOC(=O)C1CCN(C(=O)c2cccc(Cl)c2)CC1	-3.1	0.0	1.1	-8.5	1
COC(=O)CN1C(=S)N(c2ccc(Cl)cc2)C(=O)C1CC(=O)Nc1ccccc1 (centres undefined)	64.2*	8.5	25.6	-2.6	0.7
COC(=O)c1cc(=O)n(Cc2ccc3c(c2)OCO3)c(=Nc2ccc(F)c(Cl)c2)s1	100.2*	6.2	23.6	20.5	0.8
Cc1ccc(-c2nn(-c3cccc(F)c3)cc2CNCc2cccnc2)o1	10.0	15.3	-0.5	14.6	1
COc1cc(CNCCc2ccc(S(N)(=O)=O)cc2)ccc1OCC(=O)N1CCCCC1	-5.9	-11.8	0.9	1.3	1
O=c1cc(/N=C/c2coc3c(ccc4ccccc43)c2=O)[nH]c(=S)[nH]1	51.4*	14.9	18.3	-4.7	0.8
Cc1ccc(NC(=S)/N=C(\N)Nc2nc(C)c3cc(C)c(C)cc3n2)cc1C	17.9	7.9	-3.8	-3.4	1
COc1ccccc1NS(=O)(=O)c1cccc(C(=O)N/N=C/c2ccc(NC(C)=O)cc2)c1	4.1	-4.3	9.3	14.1	0.9
O/N=C\c1cccn1-c1ccc(Br)cc1	2.7	5.9	-3.6	7.2	1
Cc1oc(-c2ccc(-c3ccccc3)cc2)nc1CN1CCN(CC(=O)N(C)C)CC1	-6.7	7.8	14.3	1.3	0.9
N/C(=N\S(=O)(=O)c1ccc(Cl)s1)c1ccccc1	-4.5	4.4	17.5	3.0	0.8
O=[N+]([O-])c1ccc(C[n+]2cccc3ccc4cccnc4c32)cc1	17.0	48.1	-12.7	59.0*	1.1
O=[N+]([O-])/C(C(Cl)=C(Cl)Cl)=C(/NC1CC1)Sc1ccccc1	0.2	2.7	8.5	-6.2	0.9
CC(C)(C)C(=O)NC(=S)Nc1sc2c(c1C(N)=O)CCC2	11.7	0.5	50.3*	3.5	0.5
C=CCNc1nc(N)c(C(=O)c2ccc3c(c2)OCO3)s1	50.2*	4.8	4.7	26.4	1
COc1ccc(/C=N/NC(=O)CC(=O)NCc2cccnc2)cc1	-1.9	4.5	-8.2	8.3	1.1
Cc1ccc(C)n1-c1sc2c(c1C#N)CCC(C)C2 (centres undefined)	-3.9	8.2	-4.9	23.0	1
NNC(=O)c1sccc1OCc1ccc(F)cc1	-2.3	5.4	-2.0	-10.0	1
COc1cccc(C(=O)NCCCN2CCN(CCCNC(=O)c3cccc(OC)c3)CC2)c1	-1.4	1.6	-2.0	-6.7	1
SMILES	L major viab	G6PDH CS	Diaph inh CS	WT yeast gro inh	Diaph act CS
CC1CCCN(CCCOc2ccccc2-c2ccccc2)C1 (centres undefined)	94.3*	8.9	13.5	32.5	0.9
CCCc1ccc(Oc2cn[nH]c2-c2ccc(O)cc2O)cc1	95.0*	4.3	25.7	94.8	0.7
CSCC(C)N1CCC(CO)(CCCc2ccccc2)CC1 (centres undefined)	91.0*	8.9	9.7	-1.8	0.9
CCOc1cc(CNCCCN2CCOCC2)cc(Br)c1OCc1ccccc1Cl	100.5*	3.6	-19.8	77.8	1.2
O=C(CCl)c1ccc2c(c1)CCN2C(=O)C1CCCCC1	100.4*	5.0	16.1	10.9	0.8
CCCN(CCC)c1nc(N)nc(-c2cc(Cl)ccc2OC)n1	58.2*	-23.2	29.5	22.6	0.7
Clc1cccc(NCc2cn3cccnc3n2)c1	13.7	-0.7	2.6	-10.2	1
Cc1nn(-c2ccccc2)c(N2CCCC2)c1/C=N/Nc1ccc(S(N)(=O)=O)cc1[N+](=O)[O-]	19.9	12.0	16.4	21.3	0.8
O=[N+]([O-])c1cc(/C=N/n2c(-c3cccnc3)n[nH]c2=S)ccc1Cl	6.9	2.2	51.0*	-0.8	0.5
O=C(CSc1nc2c(c(C(F)(F)F)n1)CCc1ccccc1-2)NCc1ccccc1	-4.1	10.5	15.9	-13.3	0.8
COc1ccc(S(=O)(=O)N(CCCN2CCOCC2)Cc2cccc(OC)c2OC)cc1	3.6	1.2	3.7	5.9	1
N#CCC(=O)N/N=C/c1cc(-c2ccccc2)n(-c2ccc(Cl)cc2)c1-c1ccccc1	11.8	3.2	10.1	79.7*	0.9
CCc1cccc(NC(=S)N(CCCN2CCOCC2)C(C)c2cc3cccc(OC)c3o2)c1 (centres undefined)	16.8	4.3	22.8	16.8	0.8
CC(NC(=O)CCc1ccccc1)c1cc2c(cc1Cl)OCCO2 (centres undefined)	6.9	1.6	10.1	-11.5	0.9
COc1ccc(-n2c(COc3ccc(C)cc3)nnc2SCc2ccc(C#N)cc2)cc1	68.1*	2.5	27.2	21.0	0.7
OCC1(CCCc2ccccc2)CCN(C2CCSCC2)CC1	83.8*	-3.5	9.0	4.3	0.9
CC1(C)C2CC=C(/C=N/NC(=S)Nc3cccnc3)C1C2 (centres undefined)	97.4*	1.6	18.9	15.1	0.8
CO[C@H]1C=CO[C@@]2(C)Oc3c(C)c(O)c4c(O)c(c(C=NN5CCN(C6CCCC6)CC5)c(O)c4c3C2=O)NC(=O)C(C)=CC=C[C@H](C)[C@H](O)[C@@H](C)[C@@H](O)[C@@H](C)[C@H](OC(C)=O)[C@@H]1C	.	14.4	84.4*	7.9	0.2
Cc1ccc(C2=NN(S(C)(=O)=O)C(c3cccs3)C2)cc1 (centres undefined)	4.4	2.9	3.9	5.7	1
O=C(c1ccc2c(=O)n(C3CCCC3)c(=S)[nH]c2c1)N1CCc2ccccc21	4.2	-2.9	14.6	15.9	0.9
Cc1cc(CCN2CCC(=O)NC2=O)ccc1OC(C)C	-2.8	6.7	-0.8	-2.6	1
CC1=C(C(=O)Nc2cccnc2)C(c2cccnc2)n2nc(-c3cccs3)nc2N1 (centres undefined)	83.8*	2.6	0.4	8.3	1
Cc1cc(C)c(NC(=S)N(Cc2cccnc2)Cc2ccco2)c(C)c1	87.5*	2.8	3.8	7.8	1
CC1(CCc2ccccc2)NC(=O)N(CC(=O)Nc2ccc(S(N)(=O)=O)cc2)C1=O (centres undefined)	-6.3	4.7	7.9	-6.4	0.9
Cn1cnnc1SCC(=O)Nc1cccc(S(=O)(=O)N2CCCCCC2)c1	-3.3	-7.9	6.9	12.7	0.9
COc1cccc2c3c(c(C)nc12)CC(C)O3 (centres undefined)	-2.8	10.0	12.9	-6.5	0.9
